Measured values: ChEMBL document CHEMBL1154329, “Structure and cytotoxicity of arnamial and related fungal sesquiterpene aryl esters” (J Nat Prod, 2009)
Calls of active or inactive are those of the source. No cut-off for these calls is given here. Starred links: 1 amine or outer side, 2 acyl side, 3 side chain; linkers in the order of their positions; H or OH if unused. Positions of bridges follow the written chain, without caps; N, C: chain ends. Non-standard residues stand in square brackets, D forms with d. Residues, ends and D or L forms follow the SMILES beside them. Chains are numbered I, II in the order given. Actinocin(1to9) = Cc1c2oc3c(C)ccc(C(=O)[*:2])c3nc-2c(C(=O)[*:1])c(N)c1=O; NMeV = CN[C@H](C(=O)O)C(C)C; Sar = CNCC(=O)O

What was measured:
CCRF-CEM [1] = test: Cytotoxicity against human CCRF-CEM cells at <=100 uM after 48 hrs by MTT assay; type: functional, cell-based
How it was run: (§1)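 All four lines kept in RPMI 1640 with 10% FBS, 1% GlutaMAX, penicillin/streptomycin. Cells seeded at (2.5-5.0) × 10^4 per well and held overnight at 37 °C. Compounds added as 2-fold DMSO dilutions, top final concentration 100 µM, 0.5% DMSO final. Triplicates, 48 h, 37 °C, 5% CO2. MTT 1 mg/mL added for 3 h. IC50 is the mean of three replicate experiments.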

Jurkat [2] = test: Cytotoxicity against human Jurkat T cells at <=100 uM after 48 hrs by MTT assay; type: functional, cell-based; how it was run: as §1
HCT-116 [3] = test: Cytotoxicity against human HCT116 cells at <=100 uM after 48 hrs by MTT assay; type: functional, cell-based; how it was run: as §1
MCF7 [4] = test: Cytotoxicity against human MCF7 cells at <=100 uM after 48 hrs by MTT assay; type: functional, cell-based; how it was run: as §1
MCF7 [5] = test: Cytotoxicity against human MCF7 cells after 48 hrs by MTT assay; type: functional, cell-based; settings: MCF7, 48 h; how it was run: as §1
HCT-116 [6] = test: Cytotoxicity against human HCT116 cells after 48 hrs by MTT assay; type: functional, cell-based; settings: HCT-116, 48 h; how it was run: as §1
CCRF-CEM [7] = test: Cytotoxicity against human CCRF-CEM cells after 48 hrs by MTT assay; type: functional, cell-based; how it was run: as §1
Jurkat [8] = test: Cytotoxicity against human Jurkat T cells after 48 hrs by MTT assay; type: functional, cell-based; how it was run: as §1
Jurkat [9] = test: Induction of apoptosis in human Jurkat T cells assessed as activation of caspase3 at 10 uM after 6 hrs relative to control; type: functional
How it was run: (§2)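 Jurkat T cells at 1 × 10^6 cells/mL treated for 6 h, then centrifuged at 4 °C, washed and homogenized. Caspase-3 activity read with DEVD-AMC substrate at 200 nM. Rate of fluorescence increase normalized to Bradford protein, expressed as fold over untreated cells. Three independent experiments.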

Jurkat [10] = test: Induction of apoptosis in human Jurkat T cells assessed as increase in DNA fragmentation at 10 uM after 6 hrs by ELISA relative to control; type: functional
How it was run: (§3)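 Jurkat T cells at 1 × 10^6 cells/mL exposed for 6 h. DNA fragmentation measured as histone-DNA complexes by histone ELISA and expressed as fold increase over untreated cells.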

Jurkat [11] = test: Induction of apoptosis in human Jurkat T cells assessed as increase in DNA fragmentation at 0.33 uM after 6 hrs by ELISA relative to control; type: functional; how it was run: as §3
Jurkat [12] = test: Induction of apoptosis in human Jurkat T cells assessed as activation of caspase3 at 0.3 uM after 6 hrs relative to control; type: functional; how it was run: as §2

COc1cc(C)c(C(=O)O[C@@H]2C[C@]3(C)[C@H]4[C@@H](O)C(C)(C)C[C@@]4(O)C=C(CO)[C@]23O)c(O)c1
Activity (CCRF-CEM [1]): inactive
Activity (Jurkat [2]): inactive
Activity (HCT-116 [3]): inactive
Activity (MCF7 [4]): inactive

COc1cc(O)c(C(=O)O[C@@H]2C[C@]3(C)[C@H]4[C@@H](O)C(C)(C)C[C@@]4(O)C=C(CO)[C@]23O)c(C)c1Cl [MELLEOLIDE D]
IC50 (MCF7 [5]): > 100 µM
IC50 (HCT-116 [6]): > 100 µM
IC50 (CCRF-CEM [7]): 61.7 µM
IC50 (Jurkat [8]): > 100 µM

Cc1cc(O)cc(O)c1C(=O)O
Activity (CCRF-CEM [1]): inactive
Activity (Jurkat [2]): inactive
Activity (HCT-116 [3]): inactive
Activity (MCF7 [4]): inactive

COc1cc(O)c(C(=O)O[C@@H]2C[C@@]3(C)C2=C(C=O)[C@@H](O)[C@@H]2CC(C)(C)C[C@@H]23)c(C)c1Cl [ARNAMIAL]
IC50 (MCF7 [5]): 15.4 µM
IC50 (HCT-116 [6]): 10.7 µM
fold change (FC) (Jurkat [9]): 18.1
IC50 (CCRF-CEM [7]): 8.91 µM
IC50 (Jurkat [8]): 3.93 µM
fold change (FC) (Jurkat [10]): 4.5

Cc1cc(O)cc(O)c1C(=O)O[C@@H]1C[C@]2(C)[C@H]3[C@@H](O)C(C)(C)C[C@@]3(O)C=C(C=O)[C@]12O
Activity (CCRF-CEM [1]): inactive
Activity (Jurkat [2]): inactive
Activity (HCT-116 [3]): inactive
Activity (MCF7 [4]): inactive

COc1cc(C)c(C(=O)O)c(O)c1
Activity (CCRF-CEM [1]): inactive
Activity (Jurkat [2]): inactive
Activity (HCT-116 [3]): inactive
Activity (MCF7 [4]): inactive

Cc1cc(O)cc(O)c1C(=O)O[C@@H]1C[C@]2(C)[C@@H]3[C@H](C=C(C=O)[C@]12O)CC(C)(C)[C@@H]3O
IC50 (MCF7 [5]): > 100 µM
IC50 (HCT-116 [6]): > 100 µM
IC50 (CCRF-CEM [7]): 63.2 µM
IC50 (Jurkat [8]): 86.2 µM

Cc1cc(O)cc(O)c1C(=O)O[C@@H]1C[C@]2(C)[C@H]3[C@@H](O)C(C)(C)C[C@@]3(O)C=C(CO)[C@]12O
Activity (CCRF-CEM [1]): inactive
Activity (Jurkat [2]): inactive
Activity (HCT-116 [3]): inactive
Activity (MCF7 [4]): inactive

COc1cc(O)c(C(=O)O[C@@H]2C[C@]3(C)[C@H]4[C@@H](O)C(C)(C)C[C@@]4(O)C=C(C=O)[C@]23O)c(C)c1Cl [MELLEDONAL C]
IC50 (MCF7 [5]): > 100 µM
IC50 (HCT-116 [6]): > 100 µM
IC50 (CCRF-CEM [7]): 14.8 µM
IC50 (Jurkat [8]): 58.8 µM

Cc1c2oc3c(C)ccc(C(=O)N[C@@H]4C(=O)N[C@H](C(C)C)C(=O)N5CCC[C@H]5C(=O)N(C)CC(=O)N(C)[C@@H](C(C)C)C(=O)O[C@@H]4C)c3nc-2c(C(=O)N[C@@H]2C(=O)N[C@H](C(C)C)C(=O)N3CCC[C@H]3C(=O)N(C)CC(=O)N(C)[C@@H](C(C)C)C(=O)O[C@@H]2C)c(N)c1=O [DACTINOMYCIN] (I: T[dV]P[Sar][NMeV] / II: T[dV]P[Sar][NMeV]; ester I:1-I:C, II:1-II:C; linker I:N-II:N via Actinocin(1to9))
fold change (FC) (Jurkat [11]): 4.3
fold change (FC) (Jurkat [12]): 5.7
